Screening results (PubChem)
SR-BI uptake up: activators of SR-BI mediated DiI-HDL uptake, primary screen, ldlA[mSR-BI] CHO cells, DiI fluorescence; 3 h; 100 = double the neutral-control signal; activation, % at 12.5 µM; 0.096% of 320,000 active;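 active means mean replicate activation of at least 60% and every replicate at or above 60%; inconclusive means mean or all-replicate condition met, but not both; inactive means mean below 60% and not all replicates reaching 60%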
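Material – SR-BI-overexpressing, LDLR-lacking CHO cells · Medium – BSA-supplemented, HEPES-buffered Ham's F12, pH 7.4 · Doses – single concentration · Times – compound with DiI-HDL co-incubation, 3 h at 37 °C · Measured by – bottom-read fluorescence, 550/595 nm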
Calb FLC: C. albicans growth inhibition with fluconazole, primary screen, CaCi-2 strain, Alamar Blue fluorescence; C. albicans CaCi-2 + fluconazole, 48 h; growth inhibition, % (concentration not given with the values); 0.57% of 300,000 active;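 active means growth inhibition above about 58% in most replicates, limit read from the data, passing the limit was not always enough; inconclusive means exactly half the replicates above a set limit; inactive means most replicates below a set limit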;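 further: all wells also contain fluconazole at 8 µg/ml as a sub-toxic cotreatment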
beta cell repl: inducers of MIN6 beta-cell proliferation, primary screen, ATP luminescence, uHTS. 0.29% of 330,000 active. proliferation, % at 10 µM. AID 2380, 2010. MIN6 cells proliferation, ATPlite luminescence, 48 h; cells starved in 0.2% serum; 100% = growth in 10% serum;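 active means compounds whose signal lies at least 3.5 SD above the mean of all wells on their plate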
SR-BI HDL uptake: inhibitors of SR-BI mediated HDL lipid uptake, primary screen, ldlA[mSR-BI] cells, fluorescence, single point. inhibition, % at 12.5 µM. 0.96% of 320,000 active. Scavenger receptor class B member 1 (Mus musculus), Q61009. ldlA[mSR-BI] CHO cells, DiI-HDL uptake fluorescence, 3 h;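 active means mean replicate inhibition of at least 70% and a set share of replicates each scoring 70 or more; inconclusive means meets just one of the two criteria; inactive means fails both criteria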
Target sequence (Q61009 whole entry, looked up): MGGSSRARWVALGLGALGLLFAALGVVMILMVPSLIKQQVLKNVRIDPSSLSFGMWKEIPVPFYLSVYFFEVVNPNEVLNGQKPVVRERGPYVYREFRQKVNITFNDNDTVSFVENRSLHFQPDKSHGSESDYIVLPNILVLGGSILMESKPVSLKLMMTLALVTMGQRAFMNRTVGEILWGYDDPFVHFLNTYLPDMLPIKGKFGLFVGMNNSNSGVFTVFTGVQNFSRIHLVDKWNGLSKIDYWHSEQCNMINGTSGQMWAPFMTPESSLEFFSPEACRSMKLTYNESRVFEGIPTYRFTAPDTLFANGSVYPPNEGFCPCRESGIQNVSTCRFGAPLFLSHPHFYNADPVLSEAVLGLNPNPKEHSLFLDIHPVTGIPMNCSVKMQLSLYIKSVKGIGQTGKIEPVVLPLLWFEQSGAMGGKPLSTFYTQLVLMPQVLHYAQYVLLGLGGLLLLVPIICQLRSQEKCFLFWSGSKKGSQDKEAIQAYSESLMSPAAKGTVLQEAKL
Ins promoter up: insulin promoter activators in MIN6 cells, imaging, high-content screening, mouse beta cells. 0.3% of 190,000 active. MIN6 insulin promoter-GFP reporter; hits give high values. z-score at 5 µM. AID 1625, 2009;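 active means z-score above 3 at 5 µM with at least 500 cells counted in the well; inconclusive means wells under 500 cells, flagged as cytotoxic or low count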
m5-HT2A agonist: mouse Htr2a agonists via beta-arrestin recruitment, primary screen, cell-based, luminescence; 5-hydroxytryptamine receptor 2A (Mus musculus), P35363; CHO-K1 mHTR2A beta-arrestin complementation; percent of 30 µM serotonin response; 0.66% of 360,000 active; activation, % at 7.6 µM; AID 624169, 2012;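 active means activation above a run cutoff, the mean activation of all tested compounds plus 3 SD, cut at about 14% in these data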
Of the large screens only hits and unclear results are named; the others gave an inactive call. Most compounds without a hit are left out; they make up all but 2.4% or so of the library.

CCCn1c(N)c(C(=O)COC(=O)COc2ccc(Cl)c(C)c2)c(=O)n(C)c1=O	none (no result: Calb FLC, Ins promoter up)
Oc1c(CN2CCN(c3ccccn3)CC2)cc(Cl)c2cccnc12	none
COc1cccc(C(=O)OCCN2CCOCC2)c1	none
Cc1ccccc1-n1nc(C(=O)c2cccs2)cc(-c2nc3ccccc3[nH]2)c1=N	none
CC(C)c1nc2oc3c(NCCO)ncnc3c2c2c1COC(C)(C)C2	SR-BI uptake up 239
C=CCCC(=O)Nc1nc(C)c(-c2csc(Nc3cc(OC)ccc3OC)n2)s1	none
C=COCCNC(=O)Nc1ccc(Cl)cc1Cl	SR-BI HDL uptake 72
C=CCN1C(=O)c2ccc(C(=O)N(CC)CC(=O)Nc3c(F)cccc3F)cc2C1=O	none (no result: Ins promoter up)
O=C(CCC(=O)Nc1ccccc1Cl)N/N=C/c1c[nH]c2ccccc12	m5-HT2A agonist 22
COc1ccc(CCNC(=O)c2ccc(OC)c(OC)c2)cc1OC	none (no result: Ins promoter up)
CCOc1ccc(-c2cc3cc(OC)c(OC)cc3c(C)n2)cc1	SR-BI HDL uptake 73.8 (no result: Ins promoter up)
Cc1ccc(-n2c(C)cc(/C([O-])=C(/C(=S)Nc3ccc(F)c(Cl)c3)[n+]3ccccc3)c2C)cc1	Calb FLC 110 (no result: Ins promoter up)
COC(=O)C[C@@H]1C[C@@H]2c3cc(NC(=O)Cc4ccncc4)ccc3O[C@@H]2[C@@H](CO)O1	none (no result: SR-BI uptake up, Calb FLC, beta cell repl, SR-BI HDL uptake, Ins promoter up)
CC1(C)CC2(CC(c3ccccc3)c3ccc(O)cc3O2)NC(=S)N1 (stereo not given)	SR-BI HDL uptake 72
CCOC(=O)[C@H](C)N1[C@H](C)[C@H](c2ccccc2)Oc2ccc(Cl)cc2S1(=O)=O	none (no result: SR-BI uptake up, Calb FLC, beta cell repl, SR-BI HDL uptake, Ins promoter up)
CCCCc1c(O)nc(SCC(=O)Nc2cccc3ccccc23)n(-c2ccccc2OC)c1=O	Calb FLC 83 (no result: Ins promoter up)
O=C(NN=Cc1ccccc1O)c1cccc([N+](=O)[O-])c1	SR-BI HDL uptake 129 (no result: Calb FLC, beta cell repl, Ins promoter up)
Cc1cccc(-c2ncc(CN3CCCC(CO)(Cc4ccccc4C)C3)cn2)c1 (stereo not given)	Ins promoter up 3.1
CCN(CC)c1ccc(/C=N/NC(=O)Cc2nnc(NC(=O)Nc3ccccc3)s2)cc1	SR-BI HDL uptake 91
COc1cc(C2=NOC(C(=O)N3CCCc4ccccc43)C2)cc(OC)c1OC (stereo not given)	SR-BI HDL uptake 82
Cn1c(SCC(=O)N2CCc3ccccc3C2)nnc1-c1ccncc1	Calb FLC 57
COc1cc(NC(=O)c2cc3ccccc3cc2O)c(OC)cc1Cl	m5-HT2A agonist 21
COc1cccc(N2CCN(C(=O)c3ccc(OC)c(S(=O)(=O)NC4CC4)c3)CC2)c1	none (no result: SR-BI uptake up, Calb FLC, beta cell repl, SR-BI HDL uptake, Ins promoter up)
COc1ccc(-c2csc(NC(=S)NC(=O)/C=C/c3ccco3)n2)cc1OC	SR-BI HDL uptake 76 (no result: beta cell repl, Ins promoter up)
CCCCCCCCC(=O)NNC(=O)c1c(O)c2ccccc2n(CC)c1=O	Calb FLC 94
Brc1ccc(/C=C/C=N/Nc2nc3ccccc3s2)cc1	Calb FLC 99
COc1cc(NC(=O)c2ccc3c(c2)OCCO3)ccc1NC(=O)c1ccccc1Cl	SR-BI HDL uptake 89 (no result: Ins promoter up)
Cc1cccc(S(=O)(=O)NC(=O)C2(C)CCN2C(=O)Cc2ccc(-c3ccccc3)cc2)c1 (stereo not given)	none (no result: SR-BI uptake up, Calb FLC, beta cell repl, SR-BI HDL uptake, Ins promoter up)
O=C(c1ccco1)N1CCN(C(=O)c2ccco2)CC1	none (no result: SR-BI uptake up, Calb FLC, beta cell repl, SR-BI HDL uptake, Ins promoter up)
CCOc1ccccc1NC(=O)/C=C/c1ccccc1[N+](=O)[O-]	SR-BI HDL uptake 82
C(=N\Nc1nc(Nc2ccccc2)nc(N2CCOCC2)n1)/c1c[nH]c2ccccc12	none (no result: SR-BI uptake up, SR-BI HDL uptake, Ins promoter up, m5-HT2A agonist)
O=C(Nc1ccc(C(=O)N2CCOCC2)cc1)c1cc(-c2cccnc2)nc2ccc(Br)cc12	Calb FLC inconclusive, SR-BI HDL uptake 81
Cc1ccc(NC(N)=S)cc1C	none
CCCCn1nnnc1C(c1ccccc1)N1CCN(c2cc(C)ccc2C)CC1 (stereo not given)	none (no result: SR-BI uptake up, Calb FLC, beta cell repl, SR-BI HDL uptake, Ins promoter up)
Cc1cc(C)c2nc(NNC(=O)c3ccc(S(=O)(=O)N4CCc5ccccc5C4)cc3)sc2c1	SR-BI HDL uptake 133
COc1ccc(-n2nc(C(=O)NCC(=O)N3CCN(c4ccccc4)CC3)c3ccccc3c2=O)c(OC)c1	Calb FLC 79 (no result: SR-BI uptake up, SR-BI HDL uptake, Ins promoter up)
O=C(NCc1cc(Cl)cc(Cl)c1)c1csc([C@@H]2C[C@H](O)[C@@H](CO)O2)n1	none (no result: SR-BI uptake up, Calb FLC, beta cell repl, SR-BI HDL uptake, Ins promoter up)
Cc1cc(C)c(C(=O)COC(=O)c2ccc(NC(=O)CC#N)cc2)cc1C	SR-BI HDL uptake 75
CCc1cc(C(=O)NNC(=S)Nc2cccc(C)c2)cs1	Calb FLC inconclusive
CN(C)c1ccc(NC(=O)C2C3C=CC(C3)C2C(=O)O)cc1 (stereo not given)	Calb FLC 92 (no result: Ins promoter up)
CCn1c(Cn2nnc(-c3ccccc3)n2)nnc1SCC(=O)Nc1ccc(C(C)=O)cc1	Ins promoter up 4.86
Cc1nn(C)cc1NC(=O)c1cc2nc(-c3ccco3)cc(C(F)(F)F)n2n1	none
CCCCc1ccc(NC(=O)CSc2nc(=O)n(CCCN3CCOCC3)c3c2CCC3)cc1	none (no result: Ins promoter up)
Cc1ccc(S(=O)(=O)N2CCN(Cc3ccccc3)CC2)s1	none (no result: Calb FLC, Ins promoter up)
CON(C)C(=O)/C=C/CCCCNC(=O)OC(C)(C)C	SR-BI uptake up 63 (no result: Calb FLC, Ins promoter up)
CCCn1c2ccc(/C(C)=N\O)cc2c2cc(/C(C)=N/O)ccc21	SR-BI HDL uptake 101
CN(C)S(=O)(=O)Oc1cccc(C(=O)Nc2ccc(Cl)cc2)c1	Calb FLC 87
CC1CCN(C(=O)CNS(=O)(=O)c2ccc(Br)s2)CC1	Ins promoter up 3.4
O=C(N/N=C/c1ccc(O)cc1)c1cccc(C(F)(F)F)c1	none
O/N=C/c1cn(-c2ccc(Cl)cc2)nn1	none
Cc1[nH]n(-c2ccccc2)c(=O)c1/C=N/NC(=O)c1cccc(F)c1	SR-BI HDL uptake 132 (no result: Ins promoter up)
CCCOC(c1ccccc1)(c1ccc(C(F)(F)F)cc1)C(Oc1nc(C)cc(C)n1)C(=O)O (stereo not given)	Calb FLC 79 (no result: Ins promoter up)
COc1ccc(/C=C/C(=O)NC(=S)Nc2cc3oc4ccccc4c3cc2OC)cc1	none
Cc1cccc(C)c1NC(=O)COC(=O)c1ccccc1Nc1ccccc1	SR-BI HDL uptake 82.1
Cn1c(=O)n(C)c2cc(N3CCOCC3)c(NC(=O)c3cccc(Cl)c3)cc21	none (no result: Ins promoter up)
CCCC1S/C(=N/N=C/c2ccco2)NC1=O (stereo not given)	none
